We go through 16 compounds from ChEMBL document CHEMBL4041508, “Synthesis and biological evaluation of chemical tools for the study of Dolichol Linked Oligosaccharide Diphosphatase (DLODP)” (Eur J Med Chem, 2017).

SMILES strings stand for the structures. pIC50: −log10 of the molar value. Activity calls are given as the source filed them. No cut-off for these calls is given here.

In general, inhibition refers to how much of the control response was suppressed. For orientation: pIC50 means the negative decadic logarithm of the IC50, by convention in mol/L.

The species entered for test [1] is Homo sapiens. Nature of the test: Inhibition of DLODP in human HepG2 microsomal membrane assessed as reduction in [3H]OSP production at 3 mM using Glc3-0[3H]Man9-5GlcNAc2-PP-dolichol as substrate at pH 5.5 measured after 20 to 60 mins by scintillation counting. It is filed as cell membranes.
The species named for test [2] is Homo sapiens. Nature of the test: Inhibition of DLODP in human HepG2 microsomal membrane assessed as reduction in [3H]OSP production at 50 mM using Glc3-0[3H]Man9-5GlcNAc2-PP-dolichol as substrate at pH 5.5 measured after 20 to 60 mins by scintillation counting. It is filed as cell membranes.
A short description of test [3]: Inhibition of DLODP in human HepG2 microsomal membrane assessed as reduction in [3H]OSP production using Glc3-0[3H]Man9-5GlcNAc2-PP-dolichol as substrate at pH 5.5 measured after 20 to 60 mins by scintillation counting. In kind it is cell membranes.
Test [4] is filed under the species Homo sapiens. Nature of the test: Inhibition of DLODP in human HepG2 microsomes assessed as reduction in neutral oligosaccharide production at low concentration using Glc3-0[3H]Man9-5GlcNAc2-PP-dolichol as substrate measured after 20 to 60 mins by scintillation counting. The essentials:
(§1)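 Cells grown in RPMI 1640 with 10% fetal calf serum and 1% penicillin/streptomycin, plus 1% non-essential amino acids for Caco-2 TC7, for 8 days before total membrane preparation. Assay uses 20 µg membrane protein in standard mix (100 mM MES pH 5.5, 1 mM CoCl2, 0.1% NP-40) with added inhibitor, 37 °C. Radioactivity in OSP and neutral oligosaccharides separated by ion exchange, counted by scintillation.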

The species named for test [5] is Homo sapiens. Nature of the test: Inhibition of DLODP in human HepG2 microsomes assessed as reduction in OSP production at higher concentration using Glc3-0[3H]Man9-5GlcNAc2-PP-dolichol as substrate measured after 20 to 60 mins by scintillation counting. In outline: as §1
Test [6] is filed under the species Homo sapiens. Nature of the test: Inhibition of DLODP in human Caco2 microsomes assessed as reduction in OSP production at higher concentration using Glc3-0[3H]Man9-5GlcNAc2-PP-dolichol as substrate measured after 20 to 60 mins by scintillation counting. In outline: as §1
The species entered for test [7] is Homo sapiens. Nature of the test: Inhibition of DLODP in human Caco2 microsomes assessed as reduction in neutral oligosaccharide production at low concentration using Glc3-0[3H]Man9-5GlcNAc2-PP-dolichol as substrate measured after 20 to 60 mins by scintillation counting. The essentials: as §1

`CCCOP(=O)(O)O`: the inhibition entry in the test listed under Homo sapiens [1] is “inactive”.

Regarding `OC[C@H]1OC(O)[C@@H](O)[C@@H](O)[C@@H]1O` (stereo not given in full), the inhibition result in the test listed under Homo sapiens [2] is “inactive”.

Consider `CC(=O)N[C@H]1[C@@H](O[P@@](=O)(O)O[P@@](=O)(O)OC[C@H]2O[C@@H](n3ccc(=O)[nH]c3=O)[C@H](O)[C@@H]2O)O[C@H](CO)[C@@H](O)[C@@H]1O`, for which the inhibition result in the test listed under Homo sapiens [1] was “inactive”.

Take `O=P(O)(O)CP(=O)(O)O`: the inhibition result in the test listed under Homo sapiens [1] is “inactive”.

Take `CC(C)=CCC[C@H](C)CCOP(=O)(O)CP(=O)(O)O`: the pIC50 in test [3] is 3.15.

For the compound `CC(=O)N[C@@H]1[C@@H](O)[C@H](O[C@@H]2O[C@H](CO)[C@@H](O)[C@H](O)[C@@H]2O)[C@@H](CO)O[C@@H]1O`, the inhibition in the test filed under Homo sapiens [2] worked out at 30%.

As for `CC(C)O`, the inhibition result in the test filed under Homo sapiens [2] is “Active”.

For the compound `CC(=O)N[C@H]1[C@@H](OP(=O)(O)O)O[C@H](CO)[C@@H](O)[C@@H]1O`, the inhibition result in the test listed under Homo sapiens [4], in the test filed under Homo sapiens [5], in the test filed under Homo sapiens [6] and in the test listed under Homo sapiens [7] was “Active” in each case. Further, in test [3], the pIC50 is less than 2.52.

Turning to `CC(=O)N[C@@H]1[C@@H](O)[C@H](O[C@@H]2O[C@H](CO)[C@H](O)[C@H](O)[C@H]2O)[C@@H](CO)O[C@@H]1O`, in the test listed under Homo sapiens [2], the inhibition result was “inactive”.

`CC(=O)N[C@@H]1[C@@H](O)[C@H](O[C@@H]2O[C@H](CO)[C@@H](O)[C@H](O)[C@H]2NC(C)=O)[C@@H](CO)O[C@@H]1O`: the inhibition in the test filed under Homo sapiens [2] was less than 10%.

For the compound `CC(C)=CCC/C(C)=C/CC/C(C)=C/CC/C(C)=C/CC/C(C)=C/CC/C(C)=C/CC/C(C)=C/CC/C(C)=C/CC/C(C)=C/COP(=O)(O)OP(=O)(O)O`, the pIC50 in test [3] is 5.33.

For `O=[N+]([O-])c1ccc(OP(=O)(O)Oc2ccc([N+](=O)[O-])cc2)cc1`, the pIC50 in test [3] is 2.92.

`CC(=O)N[C@@H]1[C@@H](O)[C@H](O)[C@@H](CO)O[C@@H]1O`: the inhibition entry in the test filed under Homo sapiens [2] is “inactive”.

`CO[C@H]1O[C@H](CO)[C@@H](O)[C@H](O)[C@@H]1O`: the inhibition entry in the test listed under Homo sapiens [2] was “inactive”.

In the case of `O=[N+]([O-])c1ccc(OP(=O)(O)O)cc1` [p-NITROPHENYLPHOSPHATE], the pIC50 in test [3] was 2.38.

As to `CO[C@@H]1O[C@H](CO)[C@@H](O)[C@H](O)[C@@H]1O`, in the test listed under Homo sapiens [2], the inhibition came to 10%.
